High-throughput results: PubChem BioAssay, Johns Hopkins Ion Channel Center
TRPC6 activator – activators of mouse TRPC6 channel; Q61143; HEK293-TRPC6 membrane potential dye fluorescence; stronger effect = higher value; B-score at 10 µM; 310,000 compounds, 0.13% hits; AID 2550;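 active = B-score of the integrated fluorescence ratio above library mean plus 3 SD, and starting fluorescence ratio within library mean plus 5 SD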;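 note: higher score means more depolarization so channel activation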
TRPC6 inhibitor – mouse TRPC6 channel inhibition | HEK293-TRPC6, membrane potential dye, ACh-evoked depolarization; stronger effect = lower value | B-score at 10 µM | 310,000 compounds, 1.1% hits | AID 2553;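 active = B-score under library mean minus 3 SD, initial fluorescence not abnormally high, positive integrated signal ratio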;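 note: B-score derived from integrated fluorescence ratio over the kinetic read; more negative B-score means stronger inhibition of depolarization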
TRPC4 act – TRPC4 (mouse) channel activation; B-score at 10 µM; AID 2237; 310,000 compounds, 0.49% hits; Q9QUQ5; HEK293 TRPC4beta/mu-opioid, Fluo4 calcium fluorescence; stronger effect = higher value;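 active = B-score above 5 SD of library B-scores, and initial fluorescence ratio not above library mean plus 5 SD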;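 note: positive B-score marks a calcium rise read as TRPC4 activation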
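Test system: HEK293 cells stably co-expressing mouse TRPC4beta and mu-opioid receptor | Schedule: Fluo4 dye loading 45 min at room temperature, 110 s recording | Measured by: Kinetic Fluo4 calcium fluorescence, 5 s baseline at 1 Hz | Evaluation: B score of integrated ratio | Controls: Buffer (low) and maximal DAMGO (high)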
TRPC4 inh – TRPC4 (mouse) channel inhibition; Q9QUQ5; HEK293 TRPC4beta/mu-opioid, DAMGO-evoked Fluo4 calcium flux; stronger effect = lower value; B-score at 10 µM; 300,000 compounds, 0.39% hits;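 active = B-score over 3 SD under the library average, no early fluorescence shift, positive overall ratio signal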
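System: stable TRPC4beta/mu-opioid receptor HEK293 cells; Dosing: single-point compound dosing; Measured by: Fluo4 Ca2+ flux fluorescence; Read-out basis: per-well B score of integrated baseline-normalized Fluo4 ratio.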
TRPC4 potent – TRPC4 (mouse) allosteric potentiation | AID 2227 | HEK293 TRPC4beta/mu-opioid, DAMGO EC20, Fluo-4 Ca2+ flux; stronger effect = higher value | 310,000 compounds, 0.42% hits | Q9QUQ5 | B-score at 10 µM;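 active = B-score of calcium response area above 5 SD of library B-scores, with initial fluorescence ratio within 5 SD of library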;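 note: B-score of integrated fluorescence ratio over time as area under calcium response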
Kir21 block – Kir2.1 (mouse) channel inhibition | P35561 | HEK293-Kir2.1, FluxOR thallium flux fluorescence; stronger effect = lower value | B-score at 10 µM | 310,000 compounds, 0.85% hits | AID 1672;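 active = fluorescence ratio B-score at or below minus 3 SD of library scores, with starting-brightness B-score within 2 SD, cut at about -4.2 in these data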;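 note: channel flux triggered by added potassium and thallium sulfate stimulus; B-score of peak minus minimum fluorescence over baseline after thallium stimulus; more negative B-score means stronger Kir2.1 block with less thallium influx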
Target sequence (P35561 whole entry, looked up): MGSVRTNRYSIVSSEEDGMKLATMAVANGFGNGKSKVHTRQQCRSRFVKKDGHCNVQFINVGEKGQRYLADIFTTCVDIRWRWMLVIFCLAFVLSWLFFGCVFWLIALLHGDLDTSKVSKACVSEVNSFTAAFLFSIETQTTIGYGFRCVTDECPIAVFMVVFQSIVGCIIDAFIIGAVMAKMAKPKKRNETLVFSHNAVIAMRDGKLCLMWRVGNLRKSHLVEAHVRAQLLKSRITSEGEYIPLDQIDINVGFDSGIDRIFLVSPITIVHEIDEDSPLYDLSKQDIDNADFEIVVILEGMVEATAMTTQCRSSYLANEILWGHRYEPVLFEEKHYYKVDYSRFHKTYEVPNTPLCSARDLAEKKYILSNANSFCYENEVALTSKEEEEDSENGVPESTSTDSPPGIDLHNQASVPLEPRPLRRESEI
* = called active by the depositor; i = inactive. The list is not random: actives were taken first. Their share in the collection is about 2.9%.

SMILES	TRPC6 activator	TRPC6 inhibitor	TRPC4 act	TRPC4 inh	TRPC4 potent	Kir21 block
O=C(CSCc1ccccc1Br)NC1CC1	i	i	i	i	i	0.74
CN(C)/C=C/C(=O)c1ccc(Oc2ccccc2)cc1	i	i	i	i	i	0.29
O=C(CCc1ccccc1)Nc1cccc([N+](=O)[O-])c1	i	i	i	i	i	1.9
CC(C)CCNC(=O)c1csc2c1CCCCC2	i	i	i	i	i	-0.65
Cc1ccc(C(=O)OCC(=O)N(CC(C)C)c2c(N)n(Cc3ccccc3)c(=O)[nH]c2=O)o1	i	i	i	i	i	0.77
Cc1noc(C)c1COC(=O)[C@H](C)NS(=O)(=O)c1ccc(Cl)c(Cl)c1	i	i	i	i	i	-5.2*
COc1ccccc1-n1c(-c2ccccc2)c[nH]c1=S	i	i	i	i	i	-0.71
CCOC(=O)C1(Cc2ccccc2)CCN(Cc2cnn(CC)c2)CC1	i	i	124*	i	i	-0.28
CC(C(=O)Nc1ccc(OCc2ccccc2)cc1)N1CCCC1 (configuration not stated)	i	i	i	i	i	1.5
O=C(COC(=O)c1cc(=O)[nH]c(=O)[nH]1)NCc1ccccc1	i	i	i	i	i	0.38
O=C(NC1CCN(Cc2ccccc2)CC1)C1CCCN(S(=O)(=O)c2cccc3nonc23)C1 (configuration not stated)	i	i	i	i	10*	0.65
COc1cc(C=O)ccc1OCC(=O)Nc1ccc2c(c1)OCO2	i	i	i	i	i	1.2
Cc1ccc2cc(C#N)c(N3CCCN(C(=O)C4CCCO4)CC3)nc2c1C (configuration not stated)	i	i	i	i	i	-5.7*
S=C(NCc1ccc2c(c1)OCO2)NC1CCN(Cc2ccccc2)CC1	i	i	i	i	i	-12*
COc1ccccc1NC(=O)Nc1ccnn1C1CCN(C(=O)c2cccnc2)CC1	i	i	i	i	i	1.5
O=C(CN1CCN(c2ccccn2)CC1)Nc1ccc(F)cc1F	i	i	i	i	i	1.3
CCn1c(CC(=O)Nc2ccccc2)nnc1SCc1nc2ccccc2c(=O)[nH]1	i	i	i	i	i	-0.65
Cc1c(C=O)c2ccccc2n1CC(=O)NCc1ccc2c(c1)OCO2	i	i	i	i	i	-0.05
CCOC(=O)C1(Cc2ccccc2)CCN(Cc2cn[nH]c2-c2ccccc2)CC1	i	i	126*	i	i	-4.8*
COC(=O)CNc1cccc(C(F)(F)F)c1	i	i	i	i	i	-1.7
COC(=O)[C@H](CCSC)NC(=O)Nc1ccc(S(N)(=O)=O)cc1	i	i	i	i	i	0.3
CCCCN(C)C(=O)c1cn(C)c2ccc(S(=O)(=O)N(C)C)cc2c1=O	i	i	i	i	14*	2
O=C(CCS(=O)(=O)c1ccc(Cl)cc1)N1CCCc2ccccc21	i	i	i	i	i	-4.8*
O=C(NC1(C(F)(F)F)NC(=O)N(CC2CCCCC2)C1=O)c1ccco1 (configuration not stated)	i	i	i	i	i	2.9
COc1cccc(CN(C)Cc2nc(Cc3ccccc3Cl)no2)c1	i	i	i	i	i	-0.7
SMILES	TRPC6 activator	TRPC6 inhibitor	TRPC4 act	TRPC4 inh	TRPC4 potent	Kir21 block
CCc1ccc(-c2nc(CN3CCC(C(=O)NCc4ccccc4OC)CC3)c(C)o2)cc1	i	i	i	i	i	-1.6
CCCCN(C(=O)/C=C/c1ccco1)c1c(N)n(Cc2ccccc2)c(=O)[nH]c1=O	i	i	i	i	i	-2.1
CN(C)Cc1nnnn1-c1cccc(-n2nnnc2CN(C)C)c1	i	i	i	i	i	0.17
CCN(CCC(=O)Nc1cc(OC)cc(OC)c1)Cc1ccccc1	i	i	60*	i	i	-1.8
COc1ccc(NS(=O)(=O)c2ccc(OC)c3ccccc23)cn1	i	i	i	i	i	-5.3*
CN=C1c2cc3cc(OC)ccc3n2CCN1C	i	i	i	i	i	0.57
O=C(OCn1nnc2ccccc2c1=O)c1cc(-c2ccccc2)nc2ccccc12	i	i	i	i	i	0
Cc1cc(OCCCn2ccnc2)cc(C)c1Cl	i	i	104*	i	i	-0.54
COc1ccc([N+](=O)[O-])cc1NC(=O)c1ccc(-n2nc(C)cc2C)cc1	i	i	i	i	i	-1.9
COC(=O)c1cc(C)nc2c1C(=O)C(=O)C=C2N1CCOCC1	i	i	i	i	i	0.94
Cc1ccc(S(=O)(=O)N(CC(=O)NCC2CCCO2)Cc2cccc(C)c2)cc1 (configuration not stated)	i	i	i	i	i	-0.69
CCOC(=O)C1=C(Cc2ccc(C)cc2)C(=O)c2ccccc2C1=O	13*	i	i	i	i	-0.29
COc1cccc(NC(=O)CSc2nc3c(sc4ccccc43)c(=O)n2CCCN2CCCC2)c1	i	i	i	i	i	-5.7*
C/C(CC(=O)Nc1ccc(C)c(Cl)c1)=N\NC(=O)c1cccc(O)c1	i	i	i	i	i	0.74
C(=C\c1ccccc1)/CSc1nnc(-c2ccccc2)n1Cc1ccco1	i	i	i	i	i	-5.4*
Cc1cccc(NS(=O)(=O)c2cc(C(=O)N3CCN(C)CC3)ccc2C)c1	i	i	i	i	i	-1.2
Nc1cc(C(F)(F)F)ccc1Nc1ccccc1	i	i	i	-6*	i	1.6
Clc1ccccc1OCCCCN1CCNCC1	i	i	i	i	12*	0.84
Cc1ccc(NC(=O)C2CCCN2C(=O)NCc2ccccc2)cc1 (configuration not stated)	i	i	i	i	i	0.18
COc1cc(OC)cc(C(=O)NC(=S)NNC(=O)Cc2cccs2)c1	i	i	147*	i	i	0.01
COc1cccc(CN2CCNC(=O)C2CC(=O)N(C)CCc2ccccn2)c1OC (configuration not stated)	i	i	93*	i	i	1.6
CN1CCCC(OC(=O)c2ccc(C#N)cc2)C1 (configuration not stated)	i	i	i	i	i	1.2
CCN(CC)CCCNC(=O)Cn1cnc2ccc(S(=O)(=O)N3CCC(C)CC3)cc2c1=O	i	i	i	i	12*	2.7
